Hits are enriched below; roughly 1.5% of the tested compounds scored in any of these assays.
DAGLB inh: blocks human DAGLB lipase activity | Q8NCG7 | HEK293T DAGLB membrane lysate, EnzChek fluorogenic substrate | inhibition, % at 5.17 µM | actives 0.059% (n = 340,000) | AID 504411; in the data active means inhibition above about 34%;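 further: 0% = enzyme with vehicle and 100% = wells lacking enzyme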
HTRA1 inh: inhibitors of human serine peptidase HTRA1 | inhibition, % at 5.96 µM | actives 0.5% (n = 340,000) | recombinant HTRA1, FP-rhodamine activity-based probe, fluorescence polarization | Q92743; in the data active means inhibition above about 36%;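 further: 0% = enzyme with DMSO and 100% = wells lacking enzyme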
ABHD4 inh: inhibits mouse alpha/beta hydrolase domain 4 | AID 720543 | actives 0.54% (n = 370,000) | purified mABHD4, FP-Rh probe fluorescence polarization | inhibition, % at 8.92 µM;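 active means inhibition exceeding the mean over every tested compound plus 3 SD, cut at about 30% in these data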;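 further: 0% = plate median of compound wells and 100% = S159A mutant with DMSO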
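Material: mouse ABHD4 enzyme, wild type; Benchmarks: S159A mutant high control, sample median low control; Buffer or medium: HEPES pH 7.0, NaCl, Pluronic buffer; Signal: fluorescence polarization; Read-out: percent inhibition of probe binding, normalized to plate controls; Timing: pre-incubation 45 min, probe exposure 60 min, at 25 °C; Dosing: 8.92 µM, single dose.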
TCR-CD3 inh: blocks the human TCR-CD3 interaction. TAMRA-labeled TCR probe fluorescence, biochemical. inhibition, % at 9.4 µM. actives 0.37% (n = 360,000); in the data active means inhibition above about 19%;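 further: recombinant mutant TCR 2C K166C tagged with TAMRA read by polarization; 0% = receptor in buffer alone and 100% = receptor with positive control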
SIAE inh: inhibitors of human sialic acid acetylesterase SIAE; inhibition, % at 9.66 µM; AID 1053197; SIAE FP-Rh probe binding, fluorescence polarization; Q9HAT2; actives 0.69% (n = 370,000);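 active means inhibition above a cutoff: mean of compounds within the control limits plus 3 SD of those, cut at about 17% in these data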;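 further: 0% = plate median of compound wells and 100% = probe without SIAE protein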
Target sequence (Q9HAT2 whole entry, looked up): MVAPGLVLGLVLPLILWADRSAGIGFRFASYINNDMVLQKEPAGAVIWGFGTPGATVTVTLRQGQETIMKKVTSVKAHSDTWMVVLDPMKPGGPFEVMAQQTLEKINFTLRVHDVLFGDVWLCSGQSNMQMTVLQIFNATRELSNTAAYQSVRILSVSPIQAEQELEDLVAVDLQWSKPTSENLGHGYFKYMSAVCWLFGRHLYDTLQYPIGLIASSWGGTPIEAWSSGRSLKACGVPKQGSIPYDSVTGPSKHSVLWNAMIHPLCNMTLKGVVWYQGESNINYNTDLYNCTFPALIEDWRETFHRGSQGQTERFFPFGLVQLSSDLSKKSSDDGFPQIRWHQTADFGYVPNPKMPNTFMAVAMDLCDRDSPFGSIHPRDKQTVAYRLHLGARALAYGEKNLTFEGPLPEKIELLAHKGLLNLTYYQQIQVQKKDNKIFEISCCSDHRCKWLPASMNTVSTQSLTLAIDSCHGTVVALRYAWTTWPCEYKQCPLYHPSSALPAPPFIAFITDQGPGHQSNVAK
ABHD4 confirm: confirmation of mouse ABHD4 inhibitors; shares compounds with ABHD4 inh; purified mABHD4, FP-Rh probe fluorescence polarization; inhibition, % at 8.92 µM; actives 55% (n = 1,800);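 active means mean inhibition across replicates above the hit cutoff set in the primary screen, cut at about 30% in these data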;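 further: 0% = wild-type ABHD4 with DMSO and 100% = catalytically dead S159A mutant with DMSO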
Starred values were filed as active, the others as inactive; nt = not tested or not shown; ! = a repeat was not active.

SMILES	DAGLB inh	HTRA1 inh	ABHD4 inh	TCR-CD3 inh	SIAE inh	ABHD4 confirm
CC(=O)Oc1ccc2c(=O)c(Oc3ccccc3)c(C)oc2c1OC(C)=O	13.1	33.6	41.9*	-5.6	-6.3	-8.3
O=C(/C=C/c1ccc([N+](=O)[O-])cc1)c1ccccc(=O)c1O	16.8	27.0	43.2*	1.6	14.2	12.4
COC(=O)C1=C(C)N(Cc2ccccc2C(F)(F)F)C(=NCc2ccccc2C(F)(F)F)NC1c1ccc(F)cc1 (configuration not stated)	nt	nt	1.0	-0.3	-8.6	nt
CCC(C)Nc1nc(-c2cccc(OC)c2O)nc2ccccc12 (configuration not stated)	-7.3	-0.3	33.9*	-0.7	13.5	36.6*
CC(C)(c1ccccc1)c1ccc(OCC(O)CNC2CCN(Cc3ccccc3)CC2)cc1 (configuration not stated)	-1.4	-14.0	31.6*	1.8	-1.4	36.2*
C[C@H](O)[C@@H]1CN2CCc3c([nH]c4c(-c5ccccc5)cccc34)[C@@H]2C[C@@H]1N(C)C(=O)NC1CCCCC1	nt	nt	-2.4	2.6	-3.5	nt
O=C1Nc2ccccc2C(=O)N(c2ccc3c(c2)OCCO3)C1C(=O)NC1CC1 (configuration not stated)	nt	nt	-0.1	10.9	2.3	nt
COc1ccccc1Nc1nc(-c2sc(N)nc2C)cs1	3.7	14.8	17.1	-3.8	11.3	nt
CC1CCN(C(=O)c2ncn3c2C(=O)NC[C@H]3C)CC1	nt	nt	2.5	-2.1	5.0	nt
COc1ccc(Cl)cc1/C=C1/C(=O)ON=C1C	3.3	2.6	-4.4	-8.2	6.7	nt
Cc1cc(C)nc(SCC(=O)Nc2ccccc2[N+](=O)[O-])n1	-2.4	4.5	-4.6	3.1	5.5	nt
Nc1[nH]c(C(=O)c2ccc(Br)cc2)c(-c2ccccc2Br)c1C(=O)NCCc1c[nH]c2ccccc12	nt	nt	11.0	-5.2	6.9	nt
CCn1c(C)nc2cc(C(=O)N/N=C/c3ccc(O)c(O)c3O)ccc21	-0.9	31.8	35.2*	65.6*	9.3	44.4*
C/C(=N\Nc1nc2ccccc2s1)c1ccc(Br)s1	-3.5	33.3	32.7*	4.0	5.1	6.2
COc1ccc(OCC(=O)Nc2nc3ccccc3[nH]2)cc1	-1.6	-3.7	39.3*	2.6	-12.3	39.0*
O=C(Nc1ccccc1F)Nc1cccc2ccc(O)cc12	4.6	32.6	30.9*	1.2	10.7	43.2*
O=C(c1ccc(Br)cn1)N1CCC(Oc2cccnc2)CC1	nt	nt	-3.1	nt	11.5	nt
CC1Oc2ccccc2C=C1/C=N/Nc1ccc(C(=O)O)cc1 (configuration not stated)	3.8	-2.2	31.8*	-5.5	1.9	31.5*
O=C(N[C@H](C(=O)N1CCC[C@H]1C(=O)NCCc1ccccc1Cl)C1CCCCC1)C1CC1	nt	nt	3.6	4.0	-9.7	nt
O=C(O)c1ccc(S(=O)(=O)c2ccc3c(c2)C(=O)N(c2ccc(O)cc2)C3=O)cc1	0.7	14.4	91.9*	11.2	7.6	-17.6
COCCNC(=O)CN1C(=O)NC2(CCOc3ccccc32)C1=O (configuration not stated)	0.8	1.7	-0.9	0.1	-4.9	nt
Cc1c(CCOC(=O)C2C3CC4CC(C3)CC2C4)sc[n+]1CC(=O)c1ccc(Br)cc1 (configuration not stated)	5.4	-67.6	32.5*!	-4.6	-1.3	35.9*
O=C(Nc1ccc(N2CCCCC2)c(Cl)c1)c1ccc(N2CCOCC2)c([N+](=O)[O-])c1	11.1	-3.9	-0.7	-5.5	13.3	nt
CCOc1cccc2sc(NN)nc12	5.4	32.3	71.2*	2.3	13.5	71.5*
O=C(/C=C/c1ccc(-c2ccccc2[N+](=O)[O-])o1)c1ccccc1	-5.5	-23.8	31.6*	-2.8	12.4	10.6
O=C1CS/C(=C\[N+](=O)[O-])N1c1ccccc1	0.3	5.6	31.2*	0.7	3.6	-1.5
Cc1[nH]c2ccccc2c1C(=O)C(C)OC(=O)c1ccc(NC(=O)CC#N)cc1 (configuration not stated)	0.1	-60.1	-73.1	14.3	-48.8	nt
Cc1ccc(C2NC(=O)c3n[nH]c(C(C)C)c32)cc1 (configuration not stated)	nt	nt	-2.7	-4.7	0.1	nt

Assay outcomes as filed in PubChem BioAssay.
